# Assay results: ChEMBL document CHEMBL2046305, “Discovery of selective menaquinone biosynthesis inhibitors against Mycobacterium tuberculosis” (J Med Chem, 2012)
# pIC50: −log10 of the molar value. Active and inactive are the calls of the source. The calls are words filed in the database; no cut-off is given here.
# Experiments:
# [1] = test system: Mycobacterium tuberculosis; experiment: Inhibition of Mycobacterium tuberculosis MenA using [3H]farnesyl and DHNA as substrate at 100 uM after 2 hrs
# In short: (§1)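 Membrane fraction from mid-log cultures in 7H9/OADC, washed in saline, sonicated in MOPS pH 8/sucrose/MgCl2/2-mercaptoethanol buffer, spun 15,000 g then 200,000 g; the fraction was the enzyme source. DHNA (500 μM stock), MgCl2, 0.1% CHAPS, Tris pH 8, farnesyl diphosphate (200 μM stock) and inhibitor, 2 h at 37 °C. Quenched with 0.1 M AcOH/MeOH, extracted with hexanes, DMMK measured.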
# [2] = test system: Mycobacterium tuberculosis; experiment: Antibacterial activity against Mycobacterium tuberculosis H37Rv ATCC 27294 by microplate alamar blue assay; type: functional
# In short: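 Colorimetric microplate assay run under aerobic conditions; growth scored by the colour change of resazurin. Compounds showing at least 90% inhibition in a preliminary screen were retested at lower concentrations to give the MIC.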
# [3] = test system: Mycobacterium tuberculosis; experiment: Antibacterial activity against non-replicating Mycobacterium tuberculosis H37Rv ATCC 27294 by low oxygen recovery assay; type: functional
# Escherichia coli [4] = experiment: Growth inhibition of Escherichia coli Seattle ATCC 25922 at 5 to 10 ug/ml by microplate alamar blue assay in presence of 50 uM VK2; type: functional, organism-based
# In short: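 E. coli grown with inhibitor under anaerobic conditions; rescue tested by supplementing with menaquinone (VK2, 50 μM).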
# [5] = Inhibition of Mycobacterium tuberculosis MenA using [3H]farnesyl and DHNA as substrate after 2 hrs; in short: as §1
# [6] = test system: Mycobacterium tuberculosis; experiment: Bactericidal activity against Mycobacterium tuberculosis; type: functional
# Staphylococcus aureus [7] = experiment: Antibacterial activity against Staphylococcus aureus Seattle 1945 ATCC 25923 by agar plate diffusion method; type: functional
# Staphylococcus aureus [8] = experiment: Inhibition of Staphylococcus aureus MenA using [3H]farnesyl and DHNA as substrate at 100 uM after 2 hrs; in short: as §1
# Staphylococcus aureus [9] = experiment: Bactericidal activity against Staphylococcus aureus; type: functional
# Escherichia coli [10] = experiment: Growth inhibition of Escherichia coli Seattle ATCC 25922 at 5 to 10 ug/ml by microplate alamar blue assay; type: functional, organism-based
# [11] = test system: Mycobacterium intracellulare; experiment: Antibacterial activity against Mycobacterium intracellulare ATCC 15984 by microplate alamar blue assay; type: functional
# [12] = test system: Mycolicibacterium smegmatis; experiment: Antibacterial activity against Mycobacterium smegmatis by microplate alamar blue assay; type: functional
# [13] = test system: Mycobacterium tuberculosis; experiment: Ratio of MIC for rifampicin to compound MIC for non-replicating Mycobacterium tuberculosis H37Rv ATCC 27294 by low oxygen recovery assay; type: functional
# Escherichia coli [14] = experiment: Antibacterial activity against Escherichia coli Seattle ATCC 25922 at 12.5 ug/ml by oxygen consumption assay; type: functional, organism-based
# HepG2 = experiment: Cytotoxicity against human HepG2 cells after 72 hrs by MTT assay; type: cell-based; conditions: HepG2, 72 h
# In short: (§2)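 Cell viability after 72 h exposure, tested at 10 times the H37Rv MIC; read-out was cellular conversion of MTT into formazan.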
# Vero = experiment: Cytotoxicity against african green monkey Vero cells after 72 hrs by MTT assay; type: cell-based; conditions: Chlorocebus sabaeus; in short: as §2
# [15] = Selectivity ratio of IC50 for african green monkey Vero cells to IC50 for Mycobacterium tuberculosis […]; type: ADME, cell-based; conditions: read-out: Ratio IC50
# [16] = Selectivity ratio of IC50 for human HepG2 cells to IC50 for Mycobacterium tuberculosis […]; type: ADME, cell-based; conditions: read-out: Ratio IC50
SMILES,inhibition [1],MIC [2],MIC [3],growth inhibition (GI) (Escherichia coli [4]),pIC50 [5],MIC [6],MIC (Staphylococcus aureus [7]),inhibition (Staphylococcus aureus [8]),MIC (Staphylococcus aureus [9]),growth inhibition (GI) (Escherichia coli [10]),MIC [11],MIC [12],Ratio [13],Activity (Escherichia coli [14]),IC50 (HepG2),IC50 (Vero),selectivity ratio [15],selectivity ratio [16]
CCCCCCCC(O)c1cccc(CN2CCC(COc3cccc(C(=O)c4ccc(Cl)cc4)c3)CC2)c1 (racemic),Active,12.5 µg/mL,1.88 µg/mL,inactive,4.82,8 µg/mL,> 60 µg/mL,inactive,> 50 µg/mL,Active,–,–,–,–,–,–,–,–
CCCCCC[C@H](CN1CCC(COc2cccc(C(=O)c3ccc(Cl)cc3)c2)CC1)OC(N)=O,Active,2.31 µg/mL,0.85 µg/mL,inactive,5.82,–,> 60 µg/mL,inactive,–,Active,6.5 µg/mL,6.5 µg/mL,1.7,Active,7.5 µg/mL,7.5 µg/mL,–,–
CCCCC(O)CN1CCC(COc2ccc(C(=O)c3ccc(Cl)cc3)c(Cl)c2)CC1 (racemic),Active,6.25 µg/mL,2.82 µg/mL,inactive,4.82,0.5 µg/mL,> 60 µg/mL,inactive,> 50 µg/mL,Active,–,–,–,–,–,–,–,–
CCCCCC[C@@H](CN1CCC(COc2ccc(C(=O)c3ccc(Cl)cc3)c(Cl)c2)CC1)OC(N)=O,Active,1.5 µg/mL,1.45 µg/mL,inactive,5.82,–,> 60 µg/mL,inactive,–,Active,–,–,–,Active,–,–,–,–
CCCCCC[C@H](CN1CCC(COc2cccc(/C(=N\OC)c3ccc(Cl)cc3)c2)CC1)OC(N)=O,Active,2.31 µg/mL,0.85 µg/mL,inactive,5.92,–,> 60 µg/mL,inactive,–,Active,6.5 µg/mL,6.5 µg/mL,–,–,25 µg/mL,25 µg/mL,> 10,> 10
CCCCC(O)CN1CCC(COc2cccc(C(=O)c3ccc(Cl)cc3)c2)CC1 (racemic),Active,12.5 µg/mL,5.2 µg/mL,inactive,4.82,8 µg/mL,> 60 µg/mL,inactive,> 50 µg/mL,Active,–,–,–,–,–,–,–,–
COc1ccc(CCNC(CO)c2cccc(COc3cccc(C(=O)c4ccc(Cl)cc4)c3)c2)cc1 (racemic),Active,12.5 µg/mL,3 µg/mL,inactive,4.82,8 µg/mL,> 60 µg/mL,inactive,> 50 µg/mL,Active,–,–,–,–,–,–,–,–
CCCCCCCC(O)c1cccc(CN2CCC(COc3ccc(C(=O)c4ccc(Cl)cc4)c(Cl)c3)CC2)c1 (racemic),Active,12.5 µg/mL,1.88 µg/mL,inactive,4.70,8 µg/mL,> 60 µg/mL,inactive,> 50 µg/mL,Active,–,–,–,–,–,–,–,–
